According to ChEMBL document CHEMBL3351370, “Straightforward entry to pyrido[2,3-d]pyrimidine-2,4(1H,3H)-diones and their ADME properties” (Bioorg Med Chem, 2014):
≈ marks a conversion by molar mass, not a printed value.

Tests used:
[1] = Thermodynamic solubility in FaSSIF medium after 24 hrs by UV detection and HPLC method; format: physicochemical; details: read-out: Therm_solubility
How it was run: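 Excess solid added to FaSSIF (SIF powder in phosphate buffer), shaken 24 h at 175 rpm and 37 °C, then centrifuged at 20,817g for 15 min. Supernatant quantified by HPLC with UV detection. n = 3.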

[2] = Apparent permeability in human Caco2 cells; format: ADME, cell-based; details: Caco-2
[3] = system: Liver microsome; assay: Stability in human liver microsomes assessed as metabolite formation at 8 uM at 37 degC in presence of NADPH and glucose-6-phosphate; format: ADME
How it was run: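 Compound 8 µM with pooled human liver microsomes (45 donors, 0.5 mg protein/ml) in 0.1 M phosphate buffer pH 7.4 with 3 mM MgCl₂. Started by adding NADPH (1 mM) and glucose-6-phosphate (3 mM). 37 °C, 350 rpm. Aliquots at 0, 10, 20 and 30 min quenched in acetonitrile. Parent compound measured by HPLC-UV/fluorescence as % remaining; Clint from in vitro t1/2 method, scaled to human hepatic Clint.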

[4] = system: Liver microsome; assay: Stability in human liver microsomes assessed as metabolite formation at 8 uM at 37 degC in absence of NADPH and glucose-6-phosphate; format: ADME
How it was run: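 Negative control. Compound 8 µM with pooled human liver microsomes (45 donors, 0.5 mg protein/ml) in 0.1 M phosphate buffer pH 7.4 with 3 mM MgCl₂, without NADPH and glucose-6-phosphate. 37 °C, 350 rpm. Aliquots taken at 0, 10, 20 and 30 min and quenched in acetonitrile. Parent compound measured by HPLC (UV or fluorescence).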

Structure (SMILES) | solubility thermodynamic at 24 h [1] [µM] | Papp [2] [×10⁻⁶ cm/s] | Drug metabolism [3] | Stability [4] | Stability [3]
C=CCn1c(=O)c2cccnc2n(CC=C)c1=O |  |  |  | Stable | Stable
CCCn1c(=O)c2cccnc2n(CCC)c1=O |  |  |  | Stable | Stable
CC(C)CCn1c(=O)c2cccnc2n(CCC(C)C)c1=O |  |  | metabolite_detected | Stable | 
O=c1c2cccnc2n(Cc2ccccc2)c(=O)n1Cc1ccccc1 |  |  |  | Stable | Stable
C=CCn1c(=O)c2cccnc2n(C2CCCCC2)c1=O |  |  |  | Stable | Stable
COc1ccc2c(c1)c(CC(=O)O)c(C)n2C(=O)c1ccc(Cl)cc1 [INDOMETHACIN] |  | 93.3 |  |  | 

Now from value to molecule:

solubility thermodynamic at 24 h [1] [µM] | Papp [2] [×10⁻⁶ cm/s] | Drug metabolism [3] | Stability [4] | Stability [3] | Structure (SMILES)
20.7 (≈ 6.47 µg/mL) | 1.2 | metabolite_detected | Stable |  | C=CCOC(=O)c1cccnc1NC12CC3CC(CC(C3)C1)C2
 |  |  | Stable | Stable | C=CCNC(=O)c1cccnc1NCC=C
 |  |  | Stable | Stable | CC(C)CCNC(=O)c1cccnc1NCCC(C)C
 |  | metabolite_detected | Stable |  | O=C(NC1CCCCC1)c1cccnc1NC1CCCCC1
 |  | metabolite_detected | Stable |  | C=CCNC(=O)c1cccnc1NC(C)(C)CC(C)(C)C
